Experimental data from paper PMC10782576 (ACS infectious diseases, 2019).
“Also recorded” adds a separate entry of the source. Read-outs that look alike come from different tables or passages of the source.

Tests used:
[1] = test system: Ect1/E6E7 normal-type human ectocervical cells; assay: mammalian cell cytotoxicity counter screen, Ect1/E6E7; type: cell-based; details: for Selectivity Index SIEct1: (EC50 for Ect1 cells)/(EC50 for T. vaginalis); for EC50: read-out: EC50 Ect1 Normal Cervical, Ect1/E6E7 cytotoxicity
Trichomonas vaginalis = assay: imaging-based T. vaginalis viability assay; type: cell-based; details: for EC50: Trichomonas vaginalis; for effect of oxygen level on antitrichomonal activity: aerobic, microaerophilic and anaerobic atmospheres compared; for extent of elimination of trichomonads: strict anaerobic atmosphere; for EC50 T. vaginalis: imaging assay, 17 h incubation, microaerophilic unless specified
[2] = test system: Lactobacillus acidophilus; assay: Lactobacillus acidophilus viability assay; type: cell-based; details: for effect on growth and viability of L. acidophilus: anaerobic conditions, at the concentrations tested (Figure 8); for EC50: read-out: EC50 L. acidophilus, anaerobic, 18 h
Method in brief: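 Bacteria from MRS agar colonies were suspended in MRS broth, vortexed and dispensed into 96-well plates. Test compound was added in DMSO (0.5% final). Baseline OD 600 nm was read, then plates were incubated 18 h at 37 °C under anaerobic conditions (GasPak EZ Anaerobe sachets). OD 600 nm was read again to determine change from baseline.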

[3] = test system: NIH/3T3 mouse fibroblast cells; assay: mammalian cell cytotoxicity counter screen, NIH/3T3; type: cell-based; details: read-out: EC50 3T3 Mouse Fibroblast; NIH/3T3 cytotoxicity
Method in brief: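 NIH/3T3 mouse fibroblasts were maintained in DMEM with 5% FetalClone III. Viability was read by MTT or by a Calcein AM/Hoechst 33342 live-cell-area imaging assay. For imaging, a DMSO stock (40 μM Calcein AM, 160 μM Hoechst) was diluted 1:5 in PBS and added. After 30 min, Hoechst-stained nuclei were imaged and cells were scored live or dead by green fluorescence.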

T. vaginalis infection = details: after a single course of treatment; cited from earlier work
[4] = 17 h, read-out: EC50 T. vaginalis

| Molecule | effect of oxygen level on antitrichomonal activity (Trichomonas vaginalis) | EC50 [1] | EC50 [2] | EC50 [3] | other results |
| --- | --- | --- | --- | --- | --- |
| COC1=CC(=O)c2c(O)c3c(c(O)c2C1=O)CC(C)(O)OC3 (stereo not drawn) [compound 1, fusarubin] | decreased as oxygen was introduced | – | – | – | Selectivity Index SIEct1 [1]: 30; EC50 (Trichomonas vaginalis; [4]): 2.5 µM; extent of elimination of trichomonads (Trichomonas vaginalis): partial elimination |
| COC1=CC(=O)c2c(O)c(C)c(CC(C)=O)c(O)c2C1=O [compound 2, javanicin] | – | – | – | – | Selectivity Index SIEct1 [1]: 3.1; EC50 (Trichomonas vaginalis; [4]): 1.3 µM |
| COC1=CC(=O)c2c(O)ccc(O)c2C1=O [compound 9, 2-Methoxynaphthazarin] | decreased as oxygen was introduced | – | – | – | extent of elimination of trichomonads (Trichomonas vaginalis): complete elimination |
| O=C1C(O)=C([C@H]2CC[C@H](c3ccc(Cl)cc3)CC2)C(=O)c2ccccc21 [compound 37, atovaquone, reference compound] | – | – | – | – | Selectivity Index SIEct1 [1]: < 0.1 |
| COC(=O)[C@@]12Oc3cc4c(c(O)c3C(=O)C1=C(O)CC[C@@H]2O)[C@@H]1C=C[C@@]2(C4)C(=O)c3cc(C)cc(O)c3C(O)=C2C1=O [compound 46, xanthoquinodin A1] | maintained consistent potency | – | – | – | Selectivity Index SIEct1 [1]: ~ 20; EC50 (Trichomonas vaginalis; read-out: average EC50 against T. vaginalis): 3 µM; effect on growth and viability of L. acidophilus [2]: near equipotent activity against T. vaginalis and L. acidophilus; also recorded: significant inhibition |
| C/C=C/[C@@H]1C=C[C@@H]2C[C@H](C)CC[C@H]2[C@]1(C)/C(O)=C1/C(=O)[C@@H](CO)N(C)C1=O [compound 49, 5’-epiequisetin] | – | – | – | – | EC50 T. vaginalis (Trichomonas vaginalis): Inactive |
| C/C=C/[C@@H]1C=C[C@@H]2C[C@H](C)CC[C@H]2[C@]1(C)/C(O)=C1/C(=O)N[C@@H](CO)C1=O [compound 50, trichosetin] | – | 34 µM | > 50 µM | 30 µM | – |
| CC1=C[C@H]2C[C@@H](C)CC[C@@H]2[C@@](C)(/C(O)=C2\C(=O)[C@H](CO)N(C)C2=O)[C@H]1/C=C/C=C/C[C@@H](C)O [compound 52, 5’-epipyrrolocin A] | – | – | – | – | EC50 T. vaginalis (Trichomonas vaginalis): Inactive |
| C/C=C/C=C/C1C(C)=CC2CC(C)CCC2C1(C)/C(O)=C1\C(=O)NC(CO)C1=O (stereo not drawn) [compound 53, beauversetin] | no statistically significant change in EC50 value | 35 µM | > 50 µM | 35 µM | effect on growth and viability of L. acidophilus [2]: no effect |
| C/C=C/C=C/[C@H]1C(C)=C[C@H]2C[C@@H](C)CC[C@@H]2[C@@]1(C)/C(O)=C1/C(=O)N[C@@H](CO)C1=O [compound 54, 5’-epibeauversetin] | – | – | – | – | EC50 T. vaginalis (Trichomonas vaginalis): Inactive |
| C/C=C/C=C/[C@H]1C(C)=C[C@H]2C[C@@H](C)CC[C@@H]2[C@@]1(C)/C(O)=C1\C(=O)[C@H](CO)N(C)C1=O [compound 56, 5’-epiphomasetin] | – | – | – | – | EC50 T. vaginalis (Trichomonas vaginalis): Inactive |
| Cc1ncc([N+](=O)[O-])n1CCO [metronidazole, reference compound] | maintained consistent potency | – | – | – | patients cleared of the infection (T. vaginalis infection): > 90%; effect on growth and viability of L. acidophilus [2]: no inhibition |
| CCS(=O)(=O)CCn1c([N+](=O)[O-])cnc1C [tinidazole] | – | – | – | – | patients cleared of the infection (T. vaginalis infection): > 90% |
| equisetin [compound 48] | – | 35 µM | > 50 µM | 100 µM | toxicity to / inhibition of L. acidophilus ([2]; at concentrations up to 50 μM): non-toxic |
| phomasetin [compound 55] | – | 7 µM | > 50 µM | 10 µM | – |
| pyrrolocin A [compound 51] | – | 10 µM | > 50 µM | 6 µM | – |
